Results collected from several papers.
Each line is one published result; the experiments were not run side by side.
RET: Proto-oncogene tyrosine-protein kinase receptor Ret (RET, Homo sapiens, UniProt P07949)
RET M918T: Proto-oncogene tyrosine-protein kinase receptor Ret (RET, Homo sapiens, UniProt P07949, M918T)
RET V804M: Proto-oncogene tyrosine-protein kinase receptor Ret (RET, Homo sapiens, UniProt P07949, V804M)

For `C#Cc1n[nH]c2c(-c3cn(C(C)c4ccccn4)c(=O)[nH]c3=O)cc(F)cc12` (stereo not shown), the inhibition was 8.7% (RET; enzyme activity, inhibitor; 1 µM).
The remaining binding of `N#CC1(c2ccccn2)CCN(Cc2cc(C(=O)O)c(=O)n3ccccc23)CC1` is reported as 100% (RET M918T; cell-free assay, competition with immobilised ligand; 1 µM).
The remaining activity of `CC(C)(C)c1cc(C=C(C#N)C#N)cc(Br)c1O` is reported as 98.2% (RET; enzyme activity, inhibitor; 0.5 µM).
`O=C1NC(=O)N(c2ccccc2)C(=O)C1=CNc1ccc2[nH]c(=O)[nH]c2c1` gave a remaining activity of 107% (RET; enzyme activity, inhibitor, radiometric; 0.1 µM).
`Cc1nn(C)cc1-c1nc2c(N3CCN(Cc4ccc(Cl)cc4)CC3)c(Cl)cnc2[nH]1` gave a remaining binding of 2.1% (Proto-oncogene tyrosine-protein kinase receptor Ret (RET, Homo sapiens, UniProt P07949, V804L); binding, competition with immobilised ligand; 1 µM).
For `Nc1ncc(-c2nc(N3CCOCC3)nc(N3CCOCC3)n2)c(C(F)F)n1`, the remaining binding was 73% (RET V804M; binding, competition with immobilised ligand; 10 µM).
`O=C(Cn1cc(C=C2C(=O)NC(=O)NC2=O)c2ccccc21)Nc1ccccc1` gave a remaining activity of 131% (RET; enzyme activity, inhibitor, radiometric; 0.1 µM).
`Cn1cc(-c2cccc(N3CCc4c(sc5c4CC(C)(C)C5)C3=O)c2CO)cc(Nc2ccncn2)c1=O` has an inhibition of 14% (RET; enzyme activity, inhibitor; 1 µM).
For `Cn1cncc1[C@@](O)(COc1ccc(C#N)cc1-c1ccc(OC(F)(F)F)cc1)c1ccc(C#N)cc1`, the remaining binding was 98% (RET M918T; cell-free assay, competition with immobilised ligand; 1 µM).
`C#Cc1n[nH]c2c(-c3cn([C@@H](C)c4ccccc4)c(=O)[nH]c3=O)cc(F)cc12` gave an inhibition of 2.3% (RET V804M; enzyme activity, inhibitor; 0.1 µM).
